# Source: paper PMC11522000 (Nature Microbiology, 2024)
# What was measured:
# [1] = In vivo pharmacokinetic analysis; design: species or system mouse
# Outline: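 Animals were male C57BL/6 mice (8–10 weeks), Wistar rats (8–10 weeks) and beagle dogs (12–14 weeks). Each received oral and i.v. doses, with plasma sampling for PK parameters.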
# [2] = Stability in intestinal S9 fraction; format: in vitro ADME; settings: human
# Outline: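 Test compound added to intestinal S9 fraction of each species to start the reaction. Incubated in a shaking water bath at 37 °C, with samples taken at sequential timepoints. Samples quenched with ice-cold acetonitrile and analysed by LC-MS/MS. Half-life calculated from the rate of parent compound depletion.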
# [3] = male, C57BL/6, mouse, plasma, iv, 1 mg/kg
# [4] = male, C57BL/6, mouse, plasma, po, 10 mg/kg
compound,measurement,setting,value
"CNC(=O)c1ccc(-c2cnn3ccc(C(=O)N(C)c4ccc(Cl)c(C(=O)OC)c4)cc23)cc1 [EDI048, methyl 2-chloro-5-(N-methyl-3-(4-(methylcarbamoyl)phenyl)pyrazolo[1,5-a]pyridine-5-carboxamido)benzoate]",AUC,[1]; [3],0.668 µM·h
same,Vd,[1]; [3],1.05 L/kg
same,clearance,[1]; [3],66.7 mL/min/kg
same,half-life,[1]; [3],0.43 h
same,AUC,[1]; [4],0.0204 µM·h
same,Cmax,[1]; [4],8.4 nM
same,Tmax,[1]; [4],1 h
same,bioavailability,[1]; [4],0.4%
same,Cmax,"[1]; mouse, oral 1 mg/kg",<LLOQ
same,Cmax,"[1]; mouse, oral 3 mg/kg",<LLOQ
same,half-life,[2],3.92 h
